Active and inactive are the calls of the source. No cut-off for these calls is given here.
What was measured:
[1] = target: T1, Aldo-keto reductase family 1 member C2 (Homo sapiens, UniProt P52895); experiment: Inhibition of human recombinant AKR1C2 using S-tetralol as substrate assessed as reduction in NADP+-dependent S-tetralol oxidation preincubated for 10 mins followed by protein addition by fluorometric assay
T1 sequence (P52895 whole entry): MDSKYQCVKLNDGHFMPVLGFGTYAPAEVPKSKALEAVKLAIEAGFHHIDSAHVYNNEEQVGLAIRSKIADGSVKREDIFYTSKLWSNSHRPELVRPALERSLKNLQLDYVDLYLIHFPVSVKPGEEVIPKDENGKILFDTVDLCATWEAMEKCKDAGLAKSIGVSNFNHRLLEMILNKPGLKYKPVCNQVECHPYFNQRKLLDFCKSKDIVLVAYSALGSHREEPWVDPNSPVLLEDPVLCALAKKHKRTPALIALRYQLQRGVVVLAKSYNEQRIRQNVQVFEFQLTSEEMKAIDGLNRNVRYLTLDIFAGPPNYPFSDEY

[2] = target: T2, Aldo-keto reductase family 1 member C3 (Homo sapiens, UniProt P42330); experiment: Inhibition of human recombinant AKR1C3 using S-tetralol as substrate assessed as reduction in NADP+-dependent S-tetralol oxidation preincubated for 10 mins followed by protein addition by fluorometric assay
T2 sequence (P42330 whole entry): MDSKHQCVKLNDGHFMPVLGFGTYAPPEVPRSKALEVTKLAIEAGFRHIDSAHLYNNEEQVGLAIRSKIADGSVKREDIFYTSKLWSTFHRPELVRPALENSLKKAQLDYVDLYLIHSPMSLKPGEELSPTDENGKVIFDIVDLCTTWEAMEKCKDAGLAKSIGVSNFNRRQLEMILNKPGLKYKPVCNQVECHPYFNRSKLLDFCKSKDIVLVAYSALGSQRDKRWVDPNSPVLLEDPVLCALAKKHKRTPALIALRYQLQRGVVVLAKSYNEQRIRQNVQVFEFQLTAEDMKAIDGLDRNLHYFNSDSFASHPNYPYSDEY

[3] = target: T3, Prostaglandin G/H synthase 1 (Ovis aries) (UniProt P05979); conditions: 100 uM
T3 sequence (whole entry): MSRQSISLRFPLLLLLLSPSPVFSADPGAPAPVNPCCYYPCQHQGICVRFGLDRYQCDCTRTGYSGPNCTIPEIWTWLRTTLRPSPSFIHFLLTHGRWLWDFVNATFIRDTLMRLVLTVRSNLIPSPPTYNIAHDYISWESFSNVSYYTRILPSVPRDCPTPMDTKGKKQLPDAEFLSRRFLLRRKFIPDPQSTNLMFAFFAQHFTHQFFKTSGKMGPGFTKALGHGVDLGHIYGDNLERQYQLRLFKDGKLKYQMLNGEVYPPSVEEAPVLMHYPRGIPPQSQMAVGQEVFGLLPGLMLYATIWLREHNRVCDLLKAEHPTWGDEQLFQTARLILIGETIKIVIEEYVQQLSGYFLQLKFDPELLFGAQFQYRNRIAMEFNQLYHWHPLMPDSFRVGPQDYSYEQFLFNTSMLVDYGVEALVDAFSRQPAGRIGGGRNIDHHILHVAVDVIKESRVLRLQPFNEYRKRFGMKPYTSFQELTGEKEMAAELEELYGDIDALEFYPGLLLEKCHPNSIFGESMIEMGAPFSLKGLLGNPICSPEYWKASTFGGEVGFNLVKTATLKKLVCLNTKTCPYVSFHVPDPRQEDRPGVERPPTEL

[4] = target: T4, Prostaglandin G/H synthase 2 (Homo sapiens, UniProt P35354); experiment: Inhibition of COX2 (unknown origin) using arachidonic acid as substrate assessed as […] by measuring TMPD oxidation preincubated for 5 mins followed by substrate/TMPD addition measured for 5 mins by colorimetric assay
T4 sequence (P35354 whole entry): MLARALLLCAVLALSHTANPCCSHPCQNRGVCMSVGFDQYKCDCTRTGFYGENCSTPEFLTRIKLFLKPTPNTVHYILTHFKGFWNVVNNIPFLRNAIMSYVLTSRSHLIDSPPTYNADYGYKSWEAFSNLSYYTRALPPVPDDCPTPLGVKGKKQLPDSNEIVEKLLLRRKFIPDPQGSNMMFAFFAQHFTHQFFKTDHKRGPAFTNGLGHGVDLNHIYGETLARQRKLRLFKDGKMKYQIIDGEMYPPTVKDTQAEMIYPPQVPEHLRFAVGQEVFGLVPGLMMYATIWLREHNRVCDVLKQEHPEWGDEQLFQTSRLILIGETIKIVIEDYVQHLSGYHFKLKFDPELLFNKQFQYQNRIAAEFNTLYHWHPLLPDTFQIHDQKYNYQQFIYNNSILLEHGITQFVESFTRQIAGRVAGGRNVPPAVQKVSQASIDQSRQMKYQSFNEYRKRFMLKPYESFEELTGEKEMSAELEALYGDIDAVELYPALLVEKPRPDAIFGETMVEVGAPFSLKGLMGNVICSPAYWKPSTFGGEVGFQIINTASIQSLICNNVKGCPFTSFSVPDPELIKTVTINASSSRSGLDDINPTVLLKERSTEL

[5] = target: T5, Androgen receptor (Homo sapiens) (UniProt P10275); experiment: Effect on 5alpha-DHT-induced activation of AR (unknown origin) expressed in human HeLa13 cells at 10 uM incubated for 20 hrs by luciferase reporter gene assay; format: cell-based
T5 sequence (whole entry): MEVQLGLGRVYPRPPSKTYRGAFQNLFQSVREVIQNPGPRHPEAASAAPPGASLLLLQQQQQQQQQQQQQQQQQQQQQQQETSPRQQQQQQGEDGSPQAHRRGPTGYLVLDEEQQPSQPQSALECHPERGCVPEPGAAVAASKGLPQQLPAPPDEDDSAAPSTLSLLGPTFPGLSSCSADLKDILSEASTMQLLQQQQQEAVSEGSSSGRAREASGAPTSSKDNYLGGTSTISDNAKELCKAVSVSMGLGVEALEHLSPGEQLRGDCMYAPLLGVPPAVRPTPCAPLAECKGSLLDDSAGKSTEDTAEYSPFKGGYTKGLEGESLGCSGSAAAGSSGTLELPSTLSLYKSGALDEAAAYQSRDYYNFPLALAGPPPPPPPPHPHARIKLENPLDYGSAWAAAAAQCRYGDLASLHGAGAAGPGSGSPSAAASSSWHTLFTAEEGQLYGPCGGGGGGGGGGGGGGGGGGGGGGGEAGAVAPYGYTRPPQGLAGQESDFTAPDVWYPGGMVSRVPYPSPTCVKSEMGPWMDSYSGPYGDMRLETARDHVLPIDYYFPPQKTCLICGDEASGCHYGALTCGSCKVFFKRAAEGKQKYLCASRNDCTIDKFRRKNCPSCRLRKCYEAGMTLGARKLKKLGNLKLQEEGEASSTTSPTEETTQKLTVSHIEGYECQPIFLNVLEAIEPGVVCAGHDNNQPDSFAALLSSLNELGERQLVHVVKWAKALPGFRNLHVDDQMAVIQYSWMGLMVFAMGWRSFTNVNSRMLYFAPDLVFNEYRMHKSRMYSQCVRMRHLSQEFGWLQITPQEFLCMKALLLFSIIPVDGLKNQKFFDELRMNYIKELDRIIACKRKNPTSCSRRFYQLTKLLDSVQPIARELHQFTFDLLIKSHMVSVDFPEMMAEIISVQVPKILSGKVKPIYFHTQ
Procedure, shortened: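 HeLa13 cells stably carrying AR and an androgen-response-element luciferase reporter were grown 48 h in phenol-red-free medium with 5% charcoal-stripped FBS. They were plated for 6–7 h, then given fresh medium with 5α-DHT (1 nM in methods; increasing concentrations also tested) plus inhibitor. Luciferase was read after 20 h, as fold induction over untreated cells.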

[6] = target: T6, Prostaglandin G/H synthase 1 (Ovis aries, UniProt P05979); experiment: Inhibition of COX1 in ram seminal vesicles using arachidonic acid as substrate assessed as reduction in […] by measuring TMPD oxidation preincubated for 5 mins followed by substrate/TMPD addition measured for 5 mins by colorimetric assay
T6 sequence (P05979 whole entry): T3 sequence (whole entry)

[7] = target: T7, Prostaglandin G/H synthase 2 (Homo sapiens) (UniProt P35354); experiment: Inhibition of COX2 (unknown origin) using arachidonic acid as substrate assessed as reduction in […] by measuring TMPD oxidation at 10 uM preincubated for 5 mins followed by substrate/TMPD addition measured for 5 mins by colorimetric assay
T7 sequence (whole entry): T4 sequence (P35354 whole entry)

## CSc1ccc2cc([C@H](C)C(=O)O)ccc2c1
[1]
  IC50: 1.35 µM
[2]
  IC50: 0.07 µM

## COc1ccc2cc([C@@H](C)C(=O)O)ccc2c1
[1]
  IC50: 2.75 µM
[3]
  inhibition: < 20%
[4]; read-out: IC50
  IC50: > 25 µM

## CC[C@@H](C(=O)O)c1ccc2cc(OC)ccc2c1
[4]
  IC50: Not Active
[5]
  Activity: inactive

## CC[C@H](C(=O)O)c1ccc2cc(OC)ccc2c1
[1]
  IC50: 1.72 µM
[4]
  IC50: Not Active
[2]
  IC50: 0.12 µM
[6]
  IC50: 1.93 µM

## CCC(C(=O)O)c1ccc2cc(OC)ccc2c1 (racemic)
[1]
  IC50: 7.6 µM
[7]
  inhibition: inactive
[2]
  IC50: 0.12 µM

## CCc1ccc2cc(C(C)C(=O)O)ccc2c1 (racemic)
[1]
  IC50: 1.9 µM
[2]
  IC50: 0.12 µM

## CCC(C(=O)NS(C)(=O)=O)c1ccc2cc(OC)ccc2c1 (racemic)
[1]
  IC50: 34 µM
[2]
  IC50: 6 µM

## CCOc1ccc2cc(C(C)C(=O)O)ccc2c1 (racemic)
[1]
  IC50: 2.4 µM
[2]
  IC50: 0.1 µM

## CSc1ccc2cc(C(C)C(=O)O)ccc2c1 (racemic)
[1]
  IC50: 1.5 µM
[2]
  IC50: 0.06 µM

## COc1ccc2cc([C@H](C)C(=O)O)ccc2c1 [NAPROXEN]
[4]; read-out: IC50
  IC50: 0.9 µM

— ChEMBL document CHEMBL4428055 (J Med Chem, 2016)
